Mdm2-MdmX inh = disrupts the human Mdm2-MdmX interaction; O15151+Q00987; SaOS-2 split-luciferase Mdm2/MdmX complementation, luminescence; inhibition, % at 8 µM; 3% of 330,000 active;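 active means inhibition of at least 50% at 8 µM in the primary screen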
Target sequence (O15151 whole entry, looked up): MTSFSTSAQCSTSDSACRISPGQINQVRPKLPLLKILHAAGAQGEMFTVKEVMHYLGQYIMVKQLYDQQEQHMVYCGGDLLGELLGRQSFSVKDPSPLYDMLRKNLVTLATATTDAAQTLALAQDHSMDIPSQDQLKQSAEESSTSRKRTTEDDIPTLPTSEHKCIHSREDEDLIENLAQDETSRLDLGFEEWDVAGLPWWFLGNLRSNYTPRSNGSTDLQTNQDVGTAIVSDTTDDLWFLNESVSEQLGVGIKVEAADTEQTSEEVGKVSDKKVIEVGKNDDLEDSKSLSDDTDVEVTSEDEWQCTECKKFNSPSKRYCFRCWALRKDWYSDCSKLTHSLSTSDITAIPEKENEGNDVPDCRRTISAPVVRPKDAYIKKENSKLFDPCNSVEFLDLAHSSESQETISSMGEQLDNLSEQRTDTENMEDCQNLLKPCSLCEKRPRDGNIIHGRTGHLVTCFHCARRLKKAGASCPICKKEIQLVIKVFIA
Target sequence (Q00987 whole entry, looked up): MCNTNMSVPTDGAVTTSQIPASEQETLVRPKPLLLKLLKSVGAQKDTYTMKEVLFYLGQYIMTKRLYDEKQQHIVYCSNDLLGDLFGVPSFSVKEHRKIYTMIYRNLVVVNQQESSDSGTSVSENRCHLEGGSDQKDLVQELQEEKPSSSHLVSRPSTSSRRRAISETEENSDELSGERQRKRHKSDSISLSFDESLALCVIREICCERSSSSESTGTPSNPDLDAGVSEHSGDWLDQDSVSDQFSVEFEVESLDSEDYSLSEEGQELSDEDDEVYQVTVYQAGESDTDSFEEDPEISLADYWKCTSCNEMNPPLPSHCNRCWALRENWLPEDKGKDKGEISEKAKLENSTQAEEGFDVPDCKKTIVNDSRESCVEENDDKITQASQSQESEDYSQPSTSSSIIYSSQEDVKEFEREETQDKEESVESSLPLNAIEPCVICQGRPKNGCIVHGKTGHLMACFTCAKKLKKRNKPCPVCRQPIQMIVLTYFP
XBP1 UPR activ = activators of adaptive arm of unfolded protein response (XBP1) | AID 463104 | 0.33% of 330,000 active | activation, % at 20 µM | CHO-XBP1 luciferase reporter, IRE1-XBP1 UPR activation, luminescence; percent of tunicamycin response, DMSO as zero;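 active means versus positive control, 20 µM dose yields 30% or more activation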;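 further: 100% = tunicamycin at 10 µg/mL and 0% = DMSO only wells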
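assay system = CHO-XBP1 luciferase reporter cells | amount = 1000 cells/well | buffer or medium = F12 plus 10% FBS | compound dosing = single point, 20 µM final compound, 1% DMSO | incubation = 16-18 h cell attachment at 37 °C, then 6 h compound exposure | detection = Steady-Glo luminescence read | controls = tunicamycin 10 µg/mL and vehicle-only wells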
Exocytosis inh = blocks lytic granule exocytosis | inhibition, % at 10 µM | TALL-104 LAMP-1 surface exposure, flow cytometry; cells stimulated with thapsigargin and PMA | 0.66% of 360,000 active;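 active means inhibition above about 55%, limit read from the data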
UPR CHOP act = activators of apoptotic arm of unfolded protein response (CHOP) | CHO-CHOP luciferase reporter, UPR activation, luminescence; percent of tunicamycin response over DMSO baseline | activation, % at 10 µM | 0.34% of 330,000 active;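 active means at 10 µM dose, activation of 40% or more, normalized to positive control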;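 further: 100% = tunicamycin at 10 µg/mL and 0% = DMSO alone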
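Test system: CHO CHOP reporter cells. Input: 500 CHO-CHOP cells per well. Medium: F12 with 10% FBS. Technique: luciferase luminescence. Measure: percent activation relative to tunicamycin control. Dosing: 10 µM compound, 0.5% DMSO. Timing: 16-18 h cell attachment, then 6 h compound exposure, 37 °C.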
ABHD5-PLIN5 inh = inhibitors of human ABHD5-perilipin-5 interaction. 0.78% of 360,000 active. Q00G26+Q8WTS1. inhibition, % at 4 µM. Split G. princeps luciferase complementation, luminescence, 4 h;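 active means inhibition above the mean inhibition across every tested compound plus 3 SD, cut at about 22% in these data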;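 further: 0% = DMSO only wells and the 100% control is not disclosed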
CHOP UPR conf = apoptotic UPR (CHOP) activation, confirmed; 64% of 1,000 active; shares compounds with UPR CHOP act; AID 463112; activation, % at 10 µM; CHO-CHOP cells, CHOP-luciferase reporter luminescence; percent of tunicamycin response, DMSO as zero; in the data active means activation above about 33%;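 further: 0% = DMSO wells and 100% = tunicamycin 10 µg/mL wells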
UPR XBP1 confirm = adaptive UPR (XBP1) activation, confirmed; activation, % at 20 µM; 63% of 1,000 active; AID 485299; shares compounds with XBP1 UPR activ; CHO-XBP1 IRE1-XBP1 luciferase reporter, luminescence;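 active means reporter signal at least 30% of the positive control's activation in two or more of four replicate wells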;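 further: plate controls were DMSO negative control for no effect and tunicamycin 10 µg/mL positive control for full effect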
Mdm2 MdmX conf = human Mdm2/MdmX binding inhibition, confirmed; shares compounds with Mdm2-MdmX inh; luminescent assay; inhibition, % at 8 µM; 55% of 10,000 active; AID 489028; in the data active means inhibition above about 40%
Full FLuc ctr = inhibits full-length luciferase, flagging false Mdm2/MdmX hits | shares compounds with Mdm2-MdmX inh | inhibition, % at 8 µM | SaOS-2 full-length luciferase counterscreen, luminescence | 77% of 6,200 active | AID 504607;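 active means mean inhibition at 8 µM reaching about 37%, which flags the compound as non-specific, limit read from the data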;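 further: p53-null SaOS-2 cells with luciferase driven by a doxycycline-inducible promoter; compound on cells about two nights before reading with doxycycline added after day one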
Active calls of the source: *; nt = not tested or not shown. Sampled rows, rich in hits. Any-hit rate of the full collection: about 4%.

SMILES	Mdm2-MdmX inh	XBP1 UPR activ	Exocytosis inh	UPR CHOP act	ABHD5-PLIN5 inh	CHOP UPR conf	UPR XBP1 confirm	others
COCCCn1c(-c2cccc(Cl)c2)nc2c1c(=O)[nH]c(=O)n2Cc1ccccc1	22.3	-1.0	-5.6	-1.4	-9.1	nt	nt
Cc1ccc(NC(=O)COc2ccc(/C=C3/SC(=Nc4ccccc4)N(Cc4cccnc4)C3=O)cc2)cc1	50.8*	63.1*	0.1	84.1*	-2.7	151.8*	59.9*	Mdm2 MdmX conf=10.4
O=C(N/N=C/c1ccc([N+](=O)[O-])o1)C1CCCC1	7.7	-0.6	-1.2	0.5	7.1	nt	nt
CCOc1cc(/C=N/N=C(\N)c2nonc2N)cc(Br)c1OCc1cccc2ccccc12	69.1*	268.3*	-1.2	106.5*	-0.6	29.8	210.9*	Mdm2 MdmX conf=59.4*;Full FLuc ctr=33.4
CN(C)S(=O)(=O)c1ccc2c(c1)nc(CCC(=O)NCc1ccc(Cl)cc1)n2C	-11.0	-0.5	-0.6	-0.6	5.2	nt	nt
Cc1ccc(-n2c(C)nn(Cc3ccc([N+](=O)[O-])cc3)c2=O)cc1	-0.6	1.2	1.6	0.9	3.7	nt	nt
CN(C)/C=N/c1nc(Sc2ccc(C(F)(F)F)cc2[N+](=O)[O-])n[nH]1	-19.8	0.6	-2.2	0.0	-0.7	nt	nt
O=C(NCc1cccnc1)C(=O)Nc1nc(C23CC4CC(CC(C4)C2)C3)cs1	40.4	2.2	3.9	3.0	11.0	nt	nt
O=c1oc(CCCO)cc2ccc(/C=C/c3cccc([N+](=O)[O-])c3)cc12	12.5	78.4*	3.8	75.8*	3.1	9.7	32.6*
COc1ccc(C(=O)C2CCCN(C(=O)Cn3cncn3)C2)cc1OC (centres undefined)	-0.7	-3.5	-0.8	-1.4	-5.0	nt	nt
Cc1nc2ccccc2n1-c1nc(-c2ccco2)cc(C(F)(F)F)n1	77.2*	57.0*	-2.1	174.1*	2.3	132.5*	43.4*	Mdm2 MdmX conf=100.2*;Full FLuc ctr=8.5
O=C(Nc1nc(-c2ccc3ccccc3c2)cs1)c1ccc(N2C(=O)CCC2=O)cc1	36.6	44.6*	2.8	76.5*	-1.3	56.1*	47.0*
Cc1nnc(SCC(=O)N(C)c2c(N)n(Cc3ccccc3)c(=O)[nH]c2=O)n1Cc1ccccc1	15.6	-0.9	-2.2	-1.8	0.1	nt	nt
CCc1cccc(CC)c1NC(=O)/C(C#N)=C/c1ccccc1C(F)(F)F	44.5	70.3*	40.3	71.1*	19.4	72.5*	33.8*
O=C(/C=C/c1ccc([N+](=O)[O-])cc1)NCc1ccco1	-22.9	2.1	-1.5	1.4	0.8	nt	nt
Cc1nc(SCC(=O)Nc2ccc(F)cc2)c(C#N)c(C)c1CC(=O)c1ccc(Br)cc1	96.7*	97.5*	-1.7	57.0*	-3.4	34.9*	67.8*	Mdm2 MdmX conf=76.1*;Full FLuc ctr=80.4*
OCCC1CN(Cc2cnc(-c3ccc(Cl)cc3)nc2)CCN1C1CCCC1 (centres undefined)	18.3	-0.8	4.7	0.0	2.6	nt	nt
Cc1ccnc(NC(=O)CNC(=O)Cc2cccc3ccccc23)c1	15.2	-1.6	-4.1	2.6	-11.1	nt	nt
O=C1NC(=Nc2ccccc2)SC1Cc1cccc(Cl)c1Cl (centres undefined)	nt	nt	5.4	nt	-4.5	nt	nt
O=C1C(c2ccccc2)=[N+]([O-])c2ccccc21	92.9*	15.7	-16.4	66.5*	-11.6	29.4	nt	Mdm2 MdmX conf=19.1
COc1ccc(N=Cc2c(O)c3ccccc3oc2=O)cc1	22.9	102.4*	2.4	128.3*	3.6	67.5*	38.4*
COc1ccc(/C=C/C(=O)c2ccc([N+](=O)[O-])o2)cc1OC	95.6*	-8.4	nt	81.5*	nt	-0.9	nt	Mdm2 MdmX conf=92.8*;Full FLuc ctr=56.5*
CS(=O)(=O)N1CCN(c2ccc(NC(=O)c3ccc(-c4ccc(Cl)cc4)o3)cc2)CC1	50.0	0.4	-4.6	2.4	19.1	nt	nt	Mdm2 MdmX conf=26.8
Cc1ccccc1CN1C(=O)c2ccccc2Sc2ccc(C(=O)NCCN3CCOCC3)cc21	12.2	-3.8	-6.3	-1.4	-5.0	nt	nt
O=C(C[C@H]1C[C@H](C(=O)N2CCCCC2)[C@@]2(CCc3ccccc3)c3[nH]c4ccc(Cl)cc4c3CCN2C1=O)NCCC1=CCCCC1	77.4*	144.4*	20.3	55.5*	0.7	84.2*	146.2*	Mdm2 MdmX conf=25.4
SMILES	Mdm2-MdmX inh	XBP1 UPR activ	Exocytosis inh	UPR CHOP act	ABHD5-PLIN5 inh	CHOP UPR conf	UPR XBP1 confirm	others
CC1(C)CN(c2ccc(CC#N)cc2)C1=O	2.0	-1.9	-4.0	-0.7	-0.9	nt	nt
COc1ccc(OC)c2sc(N(CCN(C)C)C(=O)/C=C/c3cccs3)nc12	97.2*	6.6	13.2	67.2*	22.1*	11.2	nt	Mdm2 MdmX conf=100.1*;Full FLuc ctr=0.2
Oc1ccc(/C=N/Nc2nc(N3CCCC3)nc(N3CCCC3)n2)cc1O	-10.3	66.9*	-0.1	256.5*	0.3	179.9*	44.2*
O=C(Nc1nc(-c2ccccn2)cs1)c1cc(Cl)ccc1[N+](=O)[O-]	83.3*	-1.1	1.5	65.7*	-3.5	166.7*	nt	Mdm2 MdmX conf=75.2*;Full FLuc ctr=32.3
Cc1ccc(C)c(N=Cc2c(O)c3ccccc3oc2=O)c1	28.9	55.3*	-7.2	60.9*	7.2	48.8*	45.5*
CCOc1ccc2nc(Cl)c(C3CC(c4ccccc4)=NN3C(=O)c3ccco3)cc2c1 (centres undefined)	56.5*	121.9*	nt	123.7*	nt	-0.6	nt	Mdm2 MdmX conf=7.8
O=[N+]([O-])c1ccc(-c2ccc(C=Nc3cccc4ccccc34)o2)cc1	19.2	1.4	17.3	-1.1	6.8	nt	nt
COc1ccc(CCNC(=O)c2cc3c(=O)n4cccc(C)c4nc3n(Cc3ccco3)c2=N)cc1OC	100.3*	0.9	33.2	244.6*	15.8	1.4	nt	Mdm2 MdmX conf=95.5*;Full FLuc ctr=2.6
CC(C)CC(c1nnnn1C(C)C)N1CCN(c2cccc(Cl)c2)CC1 (centres undefined)	13.0	-3.4	1.0	-1.6	3.5	nt	nt
Cc1cc(NS(=O)(=O)c2ccc(NC(=O)/C=C/c3ccccc3)cc2)nc(C)n1	31.8	-4.3	-5.9	-0.7	5.8	nt	nt
CN1/C(=C\C(=O)COC(=O)c2ccc(O)c(O)c2)C(C)(C)c2ccccc21	29.8	40.6*	nt	96.5*	nt	81.2*	32.6*
O=C(Nc1ccccc1)Oc1ccc[nH]c1=O	20.5	-5.7	-6.0	0.3	-1.5	nt	nt
O=C(CSc1nc2ccc(Nc3nc(N4CCOCC4)nc(N4CCOCC4)n3)cc2s1)Nc1ccccc1F	91.4*	277.4*	1.2	106.5*	0.9	110.6*	301.8*	Mdm2 MdmX conf=25.7
CCc1cc2c(=O)c(-c3cnn(-c4ccccc4)c3)c(C)oc2cc1OCC(=O)Nc1cccc(C)c1	1.5	75.0*	-1.0	147.9*	0.4	78.1*	121.1*
Cc1cc(NC(=O)CSc2nc(C3CC3)nc3sc4c(c23)CCC(C)C4)no1 (centres undefined)	44.7	65.3*	nt	51.4*	nt	3.6	4.0

Screens as filed in PubChem.
